Results taken from ChEMBL document CHEMBL3272013, “Synthesis and biological evaluation of substituted 2,2'-oxybis(propionic acid) derivatives and related compounds” (1976).
Several values for one entry are separate records, joined by “and”; a condition that tells them apart may be missing. Equal entries are not always repeated.

Assays:
Type in all cases: functional
[1] = tested on: Rattus norvegicus; experiment: Hypolipidemic activity in albino Wistar Royal Hart rat assessed as change in plasma triglyceride level at 60 mg/kg, po for 6 days
Method in brief: (§1)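 Male albino Wistar Royal Hart rats (160–180 g) were kept 7 days on drug-free ground Purina Lab Chow, then grouped six per group. Compound was given orally, once daily, for 3 or 6 days. Controls received no compound. Rats were anesthetized with sodium hexobarbital and bled from the carotid artery. Serum (1.0 ml) went into 9.0 ml 2-propanol with zeolite-copper hydroxide/Lloyd reagent, shaken 1 h. Cholesterol and triglyceride were autoanalyzed on the same sample. Change is given as % of control.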

[2] = tested on: Rattus norvegicus; experiment: Hypolipidemic activity in albino Wistar Royal Hart rat assessed as change in plasma cholesterol level at 120 mg/kg, po for 6 days; method in brief: as §1
[3] = tested on: Rattus norvegicus; experiment: Hypolipidemic activity in albino Wistar Royal Hart rat assessed as change in plasma cholesterol level at 60 mg/kg, po for 3 days; conditions: in the assay text read “for 6 days” for “for 3 days”; method in brief: as §1
[4] = tested on: Rattus norvegicus; experiment: Hypolipidemic activity in albino Wistar Royal Hart rat assessed as change in plasma triglyceride level at 250 mg/kg, po for 6 days; method in brief: as §1
[5] = tested on: Rattus norvegicus; experiment: Hypolipidemic activity in albino Wistar Royal Hart rat assessed as change in plasma cholesterol level at 250 mg/kg, po for 6 days; method in brief: as §1
[6] = tested on: Rattus norvegicus; experiment: Hypolipidemic activity in albino Wistar Royal Hart rat assessed as change in plasma triglyceride level at 120 mg/kg, po for 6 days; method in brief: as §1
[7] = tested on: Rattus norvegicus; experiment: Hypolipidemic activity in albino Wistar Royal Hart rat assessed as change in plasma triglyceride level at 120 mg/kg, po for 3 days; method in brief: as §1
[8] = tested on: Rattus norvegicus; experiment: Hypolipidemic activity in albino Wistar Royal Hart rat assessed as change in plasma cholesterol level at 120 mg/kg, po for 3 days; method in brief: as §1
[9] = tested on: Rattus norvegicus; experiment: Hypolipidemic activity in albino Wistar Royal Hart rat assessed as change in plasma cholesterol level at 250 mg/kg, po for 3 days; method in brief: as §1
[10] = tested on: Rattus norvegicus; experiment: Hypolipidemic activity in albino Wistar Royal Hart rat assessed as change in plasma triglyceride level at 250 mg/kg, po for 3 days; method in brief: as §1
[11] = tested on: Rattus norvegicus; experiment: Hypolipidemic activity in albino Wistar Royal Hart rat assessed as change in plasma cholesterol level at 60 mg/kg, po for 6 days; method in brief: as §1
[12] = tested on: Rattus norvegicus; experiment: Hypolipidemic activity in albino Wistar Royal Hart rat assessed as change in plasma triglyceride level at 60 mg/kg, po for 3 days; method in brief: as §1
[13] = tested on: Rattus norvegicus; experiment: Hypolipidemic activity in albino Wistar Royal Hart rat assessed as change in plasma cholesterol level at 30 mg/kg, po for 6 days; method in brief: as §1
[14] = tested on: Rattus norvegicus; experiment: Hypolipidemic activity in albino Wistar Royal Hart rat assessed as change in plasma triglyceride level at 30 mg/kg, po for 6 days; method in brief: as §1
[15] = tested on: Rattus norvegicus; experiment: Hypolipidemic activity in albino Wistar Royal Hart rat assessed as change in plasma triglyceride level at 300 mg/kg, po for 6 days; method in brief: as §1
[16] = tested on: Rattus norvegicus; experiment: Hypolipidemic activity in albino Wistar Royal Hart rat assessed as change in plasma cholesterol level at 300 mg/kg, po for 6 days; method in brief: as §1
[17] = in the assay text read “for 3 days” for “for 6 days”

Row | Structure (SMILES) | Activity [7] [%] | Activity [8] [%] | further results
1 | CC(C)(CNCc1ccc(Cl)cc1)OC(C)(C)CNCc1ccc(Cl)cc1.Cl |  |  | Activity [1]: -9%; Activity [2]: -15%; Activity [3]: -25%; Activity [4]: -77%; Activity [5]: -7%; Activity [6]: -64%
2 | CN1CCC(O)(C#CC2(O)CCN(C)CC2)CC1 | 43 | 19 | 
3 | CC1(C)CN(Cc2ccccc2)CC(C)(C)O1 | 9 | -14 | 
4 | CC(C)(O)C#CC(C)(O)c1ccc(Cl)cc1 (centres undefined) | 6 | 11 | 
5 | CC1(C)OC(c2ccccc2)(c2ccccc2)/C(=N\O)C1=O | -19 | -6 | 
6 | CC1(C)CN(Cc2ccccc2)CC(c2ccccc2)(c2ccccc2)O1.Cl | -15 | 0 | 
7 | CC1(C)OC(c2ccccc2)(c2ccc(Cl)cc2)C(=O)N(Cc2ccccc2)C1=O (centres undefined) |  |  | Activity [4]: -4%; Activity [5]: -7%
8 | CC1(C)OC(c2ccccc2)(c2ccc(Cl)cc2)/C(=N\O)C1=O (centres undefined) | -29 | -6 | 
9 | CC1(C)OC(C)(C)C(=O)N(Cc2ccc(Cl)cc2)C1=O | 50 | -3 | 
10 | CN1CCC(O)(/C=C\C2(O)CCN(C)CC2)CC1 |  |  | Activity [9]: -17%; Activity [10]: -28%
11 | CC(C)(O)C#CC(O)(c1ccccc1)c1ccc(Cl)cc1 (centres undefined) | 3 | 48 | 
12 | OC1(CCC(O)(c2ccccc2)c2ccccc2)CCCCC1 | 74 | -5 | 
13 | CC1(C)C=CC(c2ccncc2)(c2ccc(Cl)cc2)O1 (centres undefined) | -65 | 32 | 
14 | CC1(C)OC(c2ccccc2)(c2ccccc2)C(=O)N(Cc2ccccc2)C1=O |  |  | Activity [11, 17]: -9%; Activity [12]: -7%
15 | CN1CCC(O)(C#CC(C)(C)O)CC1 | 86 | 20 | 
16 | CC1(C)C=CC(C)(c2ccccc2)O1 (centres undefined) | 27 | -7 | 
17 | CN1CCC(O)(CCC2(O)CCN(C)CC2)CC1 | 29 | -4 | 
18 | CC1(C)CN(Cc2ccc(Cl)cc2)CC(C)(C)O1 | -10 | -3 | 
19 | CN1CCC(OC(=O)C(Oc2ccc(Cl)cc2)Oc2ccc(Cl)cc2)CC1 [LIFIBRATE] |  |  | Activity [13]: -30%; Activity [14]: -50%
20 | CC1(C)OC(c2ccccc2)(c2ccccc2)C(=O)N(Cc2ccc(Cl)cc2)C1=O | -16 | -9 | 
21 | CC(C)(O)C#CC(O)(c1ccncc1)c1ccc(Cl)cc1 (centres undefined) | 34 | 30 | 

Row | Structure (SMILES) | Activity [7] [%] | Activity [8] [%] | further results
22 | CN1CCC(O)(/C=C\C(C)(C)O)CC1.Cl | -10 | -4 | 
23 | COC(=O)C(C)(C)OC(C)(C(=O)OC)c1ccc(Cl)cc1 (centres undefined) | 9 | 29 | 
24 | COC(=O)C(C)(C)OC(C)(C(=O)OC)c1ccccc1 (centres undefined) | -3 | 0 | 
25 | CCOC(=O)C(C)(C)Oc1ccc(Cl)cc1 [CLOFIBRATE] |  |  | Activity [15]: -49%; Activity [16]: -34%
26 | CC(=O)N1CCC(O)(CCC(C)(C)O)CC1 | -22 | -7 | 
27 | CC(C)(OC(C(=O)O)(c1ccccc1)c1ccc(Cl)cc1)C(=O)O (centres undefined) | 33 | 6 | 
28 | CC(C)(OC(C)(C)C(=O)O)C(=O)O | -32 | 4 | 
29 | CC(=O)N1CCC2(CC1)CCC(C)(C)O2 |  |  | Activity [4]: -39%; Activity [5]: -11%
30 | CC(OC1(C(=O)O)CCCCC1)(C(=O)O)c1ccccc1 (centres undefined) | -2 | 28 | 
31 | CC1(C)OC(C)(C)C(=O)N(Cc2ccccc2)C1=O | 51 | 35 | 
32 | CC1(C)OC(c2ccccc2)(c2ccccc2)C(=O)N(c2ccccc2)C1=O | 8 | -6 | 
33 | CC(=O)N1CCC(O)(/C=C\C(C)(C)O)CC1 | 92 | 21 | 
34 | CC1(C)OC(c2ccncc2)(c2ccc(Cl)cc2)C2OC21 (centres undefined) |  |  | Activity ([11]; 60 mg/kg): -8% and -6%
35 | CC1(C)OC(c2ccccc2)(c2ccc(Cl)cc2)C2OC21 (centres undefined) |  |  | Activity ([8]; 120 mg/kg): -11% and -12%
36 | COC(=O)C(C)(C)OC1(C(=O)OC)CCCCC1 | 8 | -8 | 
37 | O=C(c1ccccc1)N1CCC(O)(/C=C\C2(O)CCN(C(=O)c3ccccc3)CC2)CC1 | 27 | -3 | 
38 | CC(C)(OC(C(=O)O)(c1ccccc1)c1ccccc1)C(=O)O | 8 | -11 | 
39 | CC1(C)C=CC(c2ccccc2)(c2ccc(Cl)cc2)O1 (centres undefined) |  |  | Activity [11, 17]: -11%; Activity [12]: -17%
40 | CC1(C)OC(C)(c2ccccc2)C2OC21 (centres undefined) |  |  | Activity [4]: -6%; Activity [5]: -11%
41 | CC1(C)CN(Cc2ccc(Cl)cc2)CC(c2ccccc2)(c2ccccc2)O1 | -45 | 12 | 
